High-throughput results (PubChem BioAssay)
Shown are actives, neighbours in structure and some others; about 2.6% of the full set was active somewhere.
V1aR counter = counter-screen for oxytocin receptor agonists: human V1a receptor agonists; CHO-V1R cells, Fluo-8 calcium fluorescence, agonist mode; 0% DMSO, 100% 3 nM vasopressin; activation, % at 3 µM; hit rate 0.25% among 320,000; AID 2797;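 active = activation above the mean activation of all tested compounds plus 3 SD, per screening run, cut at about 20% in these data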;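 also: signal is peak over basal fluorescence ratio across a 100 second FLIPR read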
Target sequence (P37288 whole entry, looked up): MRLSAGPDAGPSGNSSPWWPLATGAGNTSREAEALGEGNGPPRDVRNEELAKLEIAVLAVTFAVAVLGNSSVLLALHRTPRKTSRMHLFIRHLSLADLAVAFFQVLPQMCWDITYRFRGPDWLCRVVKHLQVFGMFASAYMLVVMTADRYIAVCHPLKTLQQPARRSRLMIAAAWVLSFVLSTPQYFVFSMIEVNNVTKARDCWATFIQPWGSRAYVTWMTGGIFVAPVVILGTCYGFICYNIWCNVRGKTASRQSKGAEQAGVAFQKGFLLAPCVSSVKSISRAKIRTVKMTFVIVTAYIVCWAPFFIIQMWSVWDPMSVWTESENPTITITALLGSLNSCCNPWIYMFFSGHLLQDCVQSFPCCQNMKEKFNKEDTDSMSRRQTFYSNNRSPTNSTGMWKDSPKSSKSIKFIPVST
OXTR potentiate = potentiates the human oxytocin receptor response; hit rate 0.061% among 320,000; CHO-OTR cells, Fluo-8 calcium fluorescence, potentiator mode; 0% = oxytocin EC15, 100% = EC100; AID 2445; P30559; activation, % at 3 µM;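 active = activation above that plate's cutoff, the mean activation of tested compounds plus 3 SD, cut at about 6.6% in these data, passing the limit was not always enough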;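 also: 100% uses oxytocin at 75 nM as the full agonist control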
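Dosing: Single dose, 3.0 µM nominal final compound concentration | Material: Human OTR in CHO cells | Technique: Kinetic Fluo-8 calcium fluorescence | Benchmarks: EC15 oxytocin alone as 0%, 75 nM oxytocin as 100% | Probe or stimulus: Oxytocin at about EC15, sub-maximal agonist stimulus | Incubation: Compound 6 min at room temperature before oxytocin, 100 s read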
OX1R antag-1 = antagonists of human orexin 1 receptor (OX1R) | hit rate 1.8% among 330,000 | inhibition, % at 6.6 µM | OX1R-expressing cells, FRET antagonist read-out; in the data active = inhibition mostly above about 38%, no sharp cut-off; inactive = mostly below about 40%;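 also: 0% = agonist challenge alone and 100% = reference antagonist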
OXTR ag = agonists of human oxytocin receptor; CHO-OTR cells, Fluo-8 calcium fluorescence; normalized: DMSO 0%, oxytocin 100%; activation, % at 3 µM; hit rate 0.32% among 320,000; AID 2435; P30559;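 active = activation above the mean of all tested compounds plus 3 SD, cutoff set per screening run, cut at about 20% in these data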;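 also: peak over basal fluorescence ratio from a 100 s FLIPR kinetic read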
CHO parental Ca = counter-screen: ATP calcium response change in parental CHO cells. parental CHO-K1, ATP-induced calcium, Fluo-8 fluorescence. inhibition, % at 5.6 µM. hit rate 0.63% among 330,000;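 active = inhibition above that plate's mean sample inhibition plus 3 SD, cut at about 26% in these data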;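 also: 0% = ATP-challenged DMSO wells and 100% = DMSO wells without ATP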
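Material: parental CHO cells / Compound: single nominal dose of 5.6 µM per compound / Signal: Fluo-8 fluorescence / Replicates: singlicate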
OX1R antag-2 = blocks the human orexin 1 receptor | O43613 | inhibition, % at 5 µM | hit rate 0.43% among 330,000 | AID 434989 | CHO/OX1R cells, Fluo-8 calcium fluorescence, orexin A;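 active = inhibition above its plate's threshold, mean inhibition of all tested compounds on the plate plus 3 SD, cut at about 37% in these data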;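 also: 0% = orexin A challenge wells and 100% = SB-334867-A antagonist wells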
Active calls of the source: *.

SMILES | V1aR counter | OXTR potentiate | OX1R antag-1 | OXTR ag | CHO parental Ca | OX1R antag-2
CCOC(=O)C1CCCN(c2cc(NCCCO)c([N+](=O)[O-])c3nonc23)C1 (stereo not given) | 0 | -2 | 73* | -1 | -6 | -30
N#C/C(=N\Nc1ccc(Cl)c(Cl)c1)C(=O)C1CC1 | 10 | -22 | 50* | 12 | 25 | 17
CN(C)S(=O)(=O)c1cccc(COC(=O)c2ccc(Cl)cc2O)c1 | 6 | -10 | 34 | 6 | 48* | 33
Cc1nn(-c2ccccc2)c(Cl)c1/C=N/NC(=O)c1ccc(CNc2ccccc2)o1 | 0 | -3 | 36 | -1 | 4 | 0
COc1ccc2cc3cc(C(=O)NCc4cccs4)oc3nc2c1 | 0 | 4 | 22 | 0 | 0 | 0
O=C(CCC(=O)N1CCOc2ccccc21)NCCc1ccccc1 | -1 | -4 | 7 | -1 | 5 | -21
CCc1nnc(N/N=C\c2ccc(OC(C)=O)c(OC)c2)n1N | 1 | -2 | 44* | 2 | -14 | -5
CC(C)N(C(=O)CN1C(=O)NC(c2ccccc2)(c2ccccc2)C1=O)C(C)C | 0 | 1 | 46 | 0 | -11 | -4
COc1ccc(-c2nc3ccc(C)cn3c2NCc2ccccc2)cc1SC1CCCCC1 | -1 | -10 | 18 | 0 | 94* | 77*
O=C(Nc1ccc(Cl)cc1)OCc1ccccn1 | 9 | -22 | 21 | 10 | 40* | 20
COc1ccc(N2C(=O)CN(Cc3cc(OC)c(OC)c(OC)c3)C2=S)cc1 | 3 | -6 | 47* | 3 | -14 | -17
Clc1ccc2c(c1)-c1nnc(Br)n1-c1ccccc1S2 | -2 | -8 | 60* | -2 | 2 | 20
COc1ccc(S(=O)(=O)NCCSCc2ccco2)cc1Cl | 1 | -13 | 10 | 0 | -23 | -10
CC(=O)Nc1cccc(NC(=O)COc2ccc3c(c2)OCO3)c1 | 7 | -12 | 17 | 6 | 5 | 5
COc1cccc(-c2cc(C(F)(F)F)n3ncc(C(=O)O)c3n2)c1 | 0 | -2 | 51* | 0 | -5 | -24
O=C(COC(=O)c1cccc(S(=O)(=O)Nc2ccc(F)cc2)c1)NCCN1C(=O)CSC1=O | 1 | -7 | 9 | 0 | -1 | -24
CC1N(C)c2cccc3cccc(c23)N1C | -2 | -15 | 70* | -2 | 2 | -11
O=C(Nc1ccccc1F)C1CCCN1S(=O)(=O)c1cccc2nsnc12 (stereo not given) | 1 | -1 | 68* | 0 | -9 | 9
COC(=O)[C@@H](NC(=O)c1ccc2c(c1)S(=O)(=O)c1ccccc1C2=O)C(C)C | 1 | -10 | 73* | 2 | -8 | -41
COc1cc(/C=C2\SC(=S)N(NC(=O)c3ccccc3O)C2=O)ccc1O | 15 | -14 | 25 | 13 | 35* | 21
Cc1ccc(C2CC2c2n[nH]c(=S)n2-c2ccc(Cl)cc2)cc1 (stereo not given) | -1 | -7 | 10 | 0 | 86* | 35
CCOc1cccc(-c2c(C(=O)N/N=C/c3ccc(C)s3)nnn2-c2nonc2N)c1 | 9 | -4 | 12 | 3 | -3 | -9
CCC(COC)NC(=O)c1ccc(OC)c(OC2CCN(C(C)=O)CC2)c1 (stereo not given) | 1 | -4 | 8 | 1 | -9 | -1
Cc1cc(OCc2cc(C(=O)N3CCN(CC4CC4)CC3)no2)cc(C)c1Cl | 11 | -7 | 17 | 5 | -31 | -25
N=c1c(C(=O)NCc2ccc3c(c2)OCO3)cc2c(=O)n3ccccc3nc2n1Cc1cccnc1 | -1 | 1 | 28 | -2 | -18 | -13
Cc1ccc2nc(-c3cccc(SC4CCCCC4)c3)c(NCc3ccccc3)n2c1 | 5 | -6 | 11 | 0 | -13 | 16
